Source: PubChem (several laboratories)
PAFAH1B3 FP inh: PAFAH1B3 enzyme inhibitors, primary screen, biochemical, fluorescence polarization, human; Platelet-activating factor acetylhydrolase IB subunit alpha1 (Homo sapiens), Q15102; recombinant PAFAH1B3, FP-rhodamine probe; inhibition, % at 3.39 µM; 340,000 compounds, 0.28% hits;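 active means inhibition above the screen-wide average of all tested compounds plus 3 SD, cut at about 25% in these data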;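 further: 0% = enzyme with DMSO only and 100% = wells lacking PAFAH1B3 protein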
Target sequence (Q15102 whole entry, looked up): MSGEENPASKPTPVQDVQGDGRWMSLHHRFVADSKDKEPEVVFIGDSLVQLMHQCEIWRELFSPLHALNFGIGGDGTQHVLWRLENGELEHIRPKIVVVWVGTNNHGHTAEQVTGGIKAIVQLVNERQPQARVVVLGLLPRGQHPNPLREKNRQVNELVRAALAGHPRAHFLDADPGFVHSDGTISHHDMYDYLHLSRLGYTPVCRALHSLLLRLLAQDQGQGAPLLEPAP
pPAFAH FP inh: pPAFAH enzyme inhibitors, primary screen, biochemical, fluorescence polarization, human. 330,000 compounds, 1.5% hits. recombinant pPAFAH, FP-rhodamine probe fluorescence polarization. inhibition, % at 3.39 µM. Platelet-activating factor acetylhydrolase (Homo sapiens), Q13093;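 active means inhibition above the mean inhibition across the screen plus 3 SD, cut at about 25% in these data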;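 further: inhibitors block binding of the rhodamine activity-based probe so polarization drops; 0% = enzyme with DMSO and 100% = wells lacking pPAFAH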
PAFAH2 inh: PAFAH2 enzyme inhibitors, primary screen, biochemical, fluorescence polarization, human; inhibition, % at 3.39 µM; AID 492956, 2010; 340,000 compounds, 0.99% hits; recombinant PAFAH2, FP-rhodamine activity probe;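 active means inhibition above the mean over all tested compounds plus 3 SD, cut at about 30% in these data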;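 further: inhibitors block probe labeling of enzyme so polarization drops; 0% = enzyme with DMSO and 100% = wells lacking PAFAH2 protein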
NR3A LBD binder: binders of NR3A ligand-binding domain, primary screen, biophysical, differential scanning fluorimetry, uHTS | 340,000 compounds, 2.5% hits | Tm shift relative to glycine control, % at 25 µM | AID 1259313, 2017 | NR3A LBD differential scanning fluorimetry, Tm shift; 0% = protein alone, 100% = glycine-bound protein | Glutamate receptor ionotropic, NMDA 3A (GRIN3A) ligand-binding domain;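 active means melting temperature shift of at least 10% of the positive control shift, at one fixed dose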
PAFAH1B2 FP inh: PAFAH1B2 enzyme inhibitors, primary screen, biochemical, fluorescence polarization, human | inhibition, % at 3.39 µM | recombinant PAFAH1B2, FP-rhodamine activity probe | Platelet-activating factor acetylhydrolase IB subunit alpha2 (Homo sapiens), P68402 | 340,000 compounds, 1.2% hits | AID 492953, 2010;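 active means inhibition above the mean of all tested compounds plus 3 SD, cut at about 24% in these data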;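 further: 0% = enzyme with DMSO and 100% = wells lacking PAFAH1B2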
UCH37 inh: inhibitors of human UCH37 deubiquitinase, primary screen, biochemical, Ub-AMC cleavage, fluorescence. 330,000 compounds, 0.33% hits. purified proteasome/UCH37. inhibition, % (concentration not given with the values). Ubiquitin carboxyl-terminal hydrolase isozyme L5 (Homo sapiens), Q9Y5K5;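 active means mean inhibition over replicate wells above about 20%, limit read from the data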;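 further: 0% = compound-free wells with enzyme and 100% = wells lacking proteasome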
Target sequence (Q9Y5K5 whole entry, looked up): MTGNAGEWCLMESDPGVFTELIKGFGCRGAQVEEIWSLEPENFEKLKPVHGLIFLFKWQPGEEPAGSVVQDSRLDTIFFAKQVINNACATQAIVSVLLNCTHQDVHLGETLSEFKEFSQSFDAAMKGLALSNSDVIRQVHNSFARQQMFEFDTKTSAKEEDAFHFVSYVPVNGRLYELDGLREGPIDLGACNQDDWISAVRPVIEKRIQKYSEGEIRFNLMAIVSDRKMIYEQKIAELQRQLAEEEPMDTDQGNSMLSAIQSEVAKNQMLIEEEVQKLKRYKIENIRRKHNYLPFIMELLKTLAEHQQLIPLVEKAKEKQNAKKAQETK
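System: Proteasome-associated human UCH37 deubiquitinase; Input: 0.15 nM proteasome in added enzyme buffer; Also added: Ub-AMC substrate from 1 µM stock; Incubation: 30 min compound-proteasome preincubation then 25 min substrate reaction, room temperature; Detection: fluorescence, ex 355 nm, em 460 nm; Read-out: % inhibition of Ub-AMC cleavage fluorescence; Benchmarks: no-proteasome and no-compound wells.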
* = called active by the depositor. The list is not random: actives were taken first. Their share in the collection is about 4.8%.

`CCOc1ccccc1NC(=O)Cn1c(=O)sc2ccccc21` gave PAFAH1B3 FP inh -2.4, pPAFAH FP inh 0.4, PAFAH2 inh 2.9, NR3A LBD binder 0.1, PAFAH1B2 FP inh 2.3 and UCH37 inh -0.1.
CON=C(CS(=O)(=O)c1ccc(C)cc1)c1ccc(OC)cc1 was read as UCH37 inh 2.4.
`Cn1c(SCC(=O)N2CCN(c3ccccc3)CC2)nnc1-c1ccncc1` gave PAFAH1B3 FP inh 5.1, pPAFAH FP inh -1.7, PAFAH2 inh -6.5, NR3A LBD binder 11.4*, PAFAH1B2 FP inh 2.2 and UCH37 inh 2.9.
`COc1ccccc1C=NNc1cc(N(C)C)nc(N(C)C)n1` gave UCH37 inh 1.7.
Screening O=C(NN=Cc1ccccn1)C1CC1 returned UCH37 inh -0.5.
For COc1cc(/C=C/C(=O)c2ccc(NS(=O)(=O)c3ccc(C)cc3)cc2)ccc1OC(F)F the results were PAFAH1B3 FP inh -26.7, pPAFAH FP inh 2.5, PAFAH2 inh -30.4, NR3A LBD binder 22.9*, PAFAH1B2 FP inh -9.8 and UCH37 inh 5.4.
Screening CC1(C)C(c2cccs2)=[N+]([O-])C2(CCCCCC2=NO)N1O (stereo not given) returned UCH37 inh -0.9.
Cc1ccsc1C=NNc1ccc(Cl)nn1 was read as UCH37 inh 7.7.
`COc1ccc(-c2[nH]ncc2C=NNS(=O)(=O)c2ccc(Cl)cc2)cc1` gave UCH37 inh 3.6.
Screening O=C(NN=Cc1ccccn1)c1sc2ccccc2c1Cl returned UCH37 inh 5.8.
Screening Nc1ccc2nc(-c3cc(Cl)c(N)c(Cl)c3)[nH]c2c1 returned PAFAH1B3 FP inh 13.5, pPAFAH FP inh 19.9, PAFAH2 inh -2.7, NR3A LBD binder 11.7*, PAFAH1B2 FP inh 16.8 and UCH37 inh -148.6.
Cc1ccc(/C(N)=N/OC(=O)c2ccc(C)cc2Cl)cc1 was read as PAFAH1B3 FP inh 3.4, pPAFAH FP inh 2.8, PAFAH2 inh 3.9, NR3A LBD binder 196.8*, PAFAH1B2 FP inh 7.6 and UCH37 inh 6.5.
`CCN(C1CCCCC1)S(=O)(=O)c1ccc(S(=O)(=O)N2CCN(CCC#N)CC2)cc1` gave PAFAH1B3 FP inh 11.3, pPAFAH FP inh 1.4, PAFAH2 inh 2.7, NR3A LBD binder 1.0, PAFAH1B2 FP inh 25.3* and UCH37 inh 1.4.
Screening CN(C)C(=S)NC(=S)Nc1ccc2ccccc2c1 returned PAFAH1B3 FP inh 11.8, PAFAH2 inh 4.1, NR3A LBD binder 20.9* and PAFAH1B2 FP inh 5.5.
For Cc1ccc(S(=O)(=O)N(C)CC(=O)OCC(=O)NC(c2ccccc2)c2ccccc2)cc1 the results were PAFAH1B3 FP inh -2.0, pPAFAH FP inh 10.6, PAFAH2 inh -6.2, NR3A LBD binder 24.0*, PAFAH1B2 FP inh 5.3 and UCH37 inh 1.3.
Screening COc1cc(/C=N/NC(=O)c2ccccc2O)ccc1OCC(=O)Nc1ccccc1 returned PAFAH1B3 FP inh -11.3, pPAFAH FP inh 9.4, PAFAH2 inh -12.7, NR3A LBD binder 37.4* and PAFAH1B2 FP inh -1.4.
`CCc1nn2c(N)c(/C=C3\C=Nc4ccccc43)c(=O)nc2s1` gave PAFAH1B3 FP inh 7.7, pPAFAH FP inh 6.2, PAFAH2 inh -9.9, NR3A LBD binder 0.5, PAFAH1B2 FP inh 3.9 and UCH37 inh 3.0.
Screening COc1ccc(C=NOCC(=O)N(Cc2ccccc2)c2ccccc2C(=O)O)cc1 returned UCH37 inh 0.0.
For Cc1ccc(NS(=O)(=O)c2ccc(Cl)c(C(=O)Nc3cccc(C(=O)O)c3)c2)cc1 the results were PAFAH1B3 FP inh 7.2, pPAFAH FP inh 11.3, PAFAH2 inh 4.5, NR3A LBD binder 0.2, PAFAH1B2 FP inh 7.9 and UCH37 inh 1.3.
`CCOc1cccc(-c2c(C(=O)N/N=C(\C)c3ccccn3)nnn2-c2nonc2N)c1` gave PAFAH1B3 FP inh 1.8, pPAFAH FP inh 4.8, PAFAH2 inh 6.0, NR3A LBD binder 30.6* and PAFAH1B2 FP inh 1.9.
Screening O=C(Cc1ccc(Cl)cc1)Nc1ccc(S(=O)(=O)Nc2cnc3ccccc3n2)cc1 returned PAFAH1B3 FP inh 5.8, pPAFAH FP inh 30.7*, PAFAH2 inh -1.4, NR3A LBD binder 10.2* and PAFAH1B2 FP inh 20.4.
COc1ccccc1C=NNC(=O)CC(=O)NCc1ccccc1 was read as UCH37 inh 2.7.
COc1cccc(/C(O)=C2/C(=O)C(=O)N(CCCN3CCOCC3)C2c2ccncc2)c1 (stereo not given) was read as PAFAH1B3 FP inh 7.0, pPAFAH FP inh 1.7, PAFAH2 inh 0.0, NR3A LBD binder -2.2, PAFAH1B2 FP inh 1.5 and UCH37 inh 20.1*.
`COc1ccc(C=NNC(=O)c2ccc3nc[nH]c3c2)c(OC)c1OC` gave UCH37 inh 4.6.
`Oc1ccc(/C=N/Nc2nccnc2Cl)c(O)c1` gave PAFAH1B3 FP inh 4.7, pPAFAH FP inh 2.4, PAFAH2 inh 3.5, NR3A LBD binder 17.6* and PAFAH1B2 FP inh 4.4.
Screening Cc1nc(N)sc1C(=O)NN=Cc1ccco1 returned UCH37 inh 2.0.
CC(C)(C)CC(C)(C)c1ccc(OCCOCC[N+](C)(C)Cc2ccccc2)cc1 was read as PAFAH1B3 FP inh -8.5, pPAFAH FP inh 25.8*, PAFAH2 inh 1.9, NR3A LBD binder -5.2, PAFAH1B2 FP inh 21.3 and UCH37 inh 4.1.
For O=C(/C=C/Nc1ccccc1)c1ccccc1 the results were PAFAH1B3 FP inh 3.2, pPAFAH FP inh 2.2, PAFAH2 inh 2.2, PAFAH1B2 FP inh -1.3 and UCH37 inh -6.2.
For COc1ccc(C(=NO)C(=NO)c2ccc(OC)cc2)cc1 the results were UCH37 inh 2.5.
CC(C)NC(=O)NC1C2CC3CC(C2)CC1C3 (stereo not given) was read as PAFAH1B3 FP inh -4.1, pPAFAH FP inh 2.5, PAFAH2 inh -4.1, NR3A LBD binder 12.5*, PAFAH1B2 FP inh 9.0 and UCH37 inh 6.8.
Screening O=C(NN=Cc1ccc(F)cc1)c1cc[n+]([O-])cc1 returned UCH37 inh 6.2.
